Measurements published in ChEMBL document CHEMBL4680121, “Development of (4-methoxyphenyl)-1H-tetrazol-5-amine regioisomers as a new class of selective antitubercular agents” (Eur J Med Chem, 2020).
In brackets after ≈: the same amount, converted by molar mass.

What was measured:
[1] = test system: Escherichia coli; assay: Antibacterial activity against Escherichia coli ATCC 25922 assessed as bacterial growth inhibition measured after 18 hrs by two-fold serial microdilution method; assay type: functional
Procedure, shortened: (§1)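 Two-fold serial broth microdilution in MH II medium following modified CLSI procedures. Compounds were dissolved in DMSO and diluted in medium to at most 1% solvent, tested from 0.03125 to 512 μg/ml. Final inoculum 10^6 CFU/ml. MIC was taken as the lowest concentration with no visible growth after 18 h at 35 °C.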

[2] = test system: Staphylococcus epidermidis; assay: Antibacterial activity against Staphylococcus epidermidis ATCC 35984/RP62A assessed as bacterial growth inhibition measured after 18 hrs by two-fold serial microdilution method; assay type: functional; procedure, shortened: as §1
[3] = test system: Staphylococcus epidermidis; assay: Antibacterial activity against Staphylococcus epidermidis ATCC 12228 assessed as bacterial growth inhibition measured after 18 hrs by two-fold serial microdilution method; assay type: functional; procedure, shortened: as §1
[4] = test system: Staphylococcus epidermidis; assay: Antibacterial activity against Staphylococcus epidermidis ATCC 1457 assessed as bacterial growth inhibition measured after 18 hrs by two-fold serial microdilution method; assay type: functional; procedure, shortened: as §1
[5] = test system: Staphylococcus aureus; assay: Antibacterial activity against Staphylococcus aureus ATCC 6538 assessed as bacterial growth inhibition measured after 18 hrs by two-fold serial microdilution method; assay type: functional; procedure, shortened: as §1
[6] = test system: Staphylococcus aureus; assay: Antibacterial activity against Staphylococcus aureus NCTC 4163 assessed as bacterial growth inhibition measured after 18 hrs by two-fold serial microdilution method; assay type: functional; procedure, shortened: as §1
[7] = test system: Pseudomonas aeruginosa; assay: Antibacterial activity against Pseudomonas aeruginosa NCTC 6749 assessed as bacterial growth inhibition measured after 18 hrs by two-fold serial microdilution method; assay type: functional; procedure, shortened: as §1
[8] = test system: Pseudomonas aeruginosa; assay: Antibacterial activity against Pseudomonas aeruginosa PAO1 assessed as bacterial growth inhibition measured after 18 hrs by two-fold serial microdilution method; assay type: functional; procedure, shortened: as §1
[9] = test system: Klebsiella pneumoniae; assay: Antibacterial activity against Klebsiella pneumoniae ATCC 10031 assessed as bacterial growth inhibition measured after 18 hrs by two-fold serial microdilution method; assay type: functional; procedure, shortened: as §1
[10] = test system: Proteus vulgaris; assay: Antibacterial activity against Proteus vulgaris NCTC 4635 assessed as bacterial growth inhibition measured after 18 hrs by two-fold serial microdilution method; assay type: functional; procedure, shortened: as §1
[11] = test system: Mycobacterium tuberculosis; assay: Antitubercular activity against Mycobacterium tuberculosis H37Rv ATCC 25618 assessed as inhibition of microbial growth by classical test tube method; assay type: functional
Procedure, shortened: (§2)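 Classical test-tube serial dilution in Youmans' modified Proskauer–Beck liquid medium with 10% bovine serum. Inoculum came from 14-day-old cultures. Compounds were given as DMSO solutions (stock 10 mg/ml), diluted geometrically in medium to 3.1–100 µg/ml, and incubated at 37 °C. MIC is the minimum concentration inhibiting growth relative to a no-compound control.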

[12] = test system: Mycobacterium tuberculosis; assay: Antitubercular activity against Mycobacterium tuberculosis Spec.192 assessed as inhibition of microbial growth by classical test tube method; assay type: functional; procedure, shortened: as §2
[13] = test system: Mycobacterium intracellulare; assay: Antimycobacterial activity against Mycobacterium intracellulare assessed as inhibition of microbial growth incubated for 1 week by MABA method; assay type: functional; conditions: 168 h, time 1 weeks
Procedure, shortened: (§3)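 Microplate Alamar Blue assay using two-fold serial microdilution in Middlebrook 7H9 broth with 10% OADC, compounds 0.125–512 µg/ml from DMSO stocks. Inoculum came from fresh LJ culture, was adjusted to McFarland 1 and diluted 1:20. Plates were incubated 1 week at 37 °C, Alamar blue was added and plates were re-incubated 24 h. MIC was the lowest concentration preventing the blue-to-pink change. Each plate carried growth and sterile controls.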

[14] = test system: Mycobacterium tuberculosis; assay: Antitubercular activity against Mycobacterium tuberculosis H37Rv ATCC 25618 assessed as inhibition of microbial growth incubated for 1 week by MABA method; assay type: functional; conditions: H37Rv ATCC 25618, 168 h, time 1 weeks
Procedure, shortened: (§4)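 Microplate Alamar Blue assay in Middlebrook 7H9 broth with 10% OADC. Inoculum from fresh LJ culture was adjusted to McFarland 1 and diluted 1:20. DMSO stocks were two-fold serially diluted to final 0.125–512 µg/ml, with growth and sterile controls. Plates ran 1 week at 37 °C, then Alamar blue was added for 24 h. MIC is the lowest concentration preventing the blue-to-pink change.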

[15] = test system: Mycobacterium tuberculosis; assay: Antitubercular activity against Mycobacterium tuberculosis Spec.192 assessed as inhibition of microbial growth incubated for 1 week by MABA method; assay type: functional; conditions: Mycobacterium tuberculosis, 192, 168 h; time 1 weeks; procedure, shortened: as §4
[16] = test system: Mycobacterium avium; assay: Antimycobacterial activity against Mycobacterium avium assessed as inhibition of microbial growth incubated for 1 week by MABA method; assay type: functional; conditions: 168 h, time 1 weeks; procedure, shortened: as §4
[17] = test system: Mycobacterium kansasii; assay: Antibacterial activity against Mycobacterium kansasii assessed as inhibition of microbial growth incubated for 1 week by MABA method; assay type: functional; conditions: 168 h, time 1 weeks; procedure, shortened: as §3
[18] = test system: Mycobacterium scrofulaceum; assay: Antibacterial activity against Mycobacterium scrofulaceum assessed as inhibition of microbial growth incubated for 1 week by MABA method; assay type: functional; conditions: 168 h, time 1 weeks; procedure, shortened: as §3
[19] = test system: Mycolicibacterium fortuitum; assay: Antibacterial activity against Mycobacterium fortuitum assessed as inhibition of microbial growth incubated for 1 week by MABA method; assay type: functional; conditions: 168 h, time 1 weeks; procedure, shortened: as §3
[20] = test system: Mycobacterium xenopi; assay: Antibacterial activity against Mycobacterium xenopi assessed as inhibition of microbial growth incubated for 1 week by MABA method; assay type: functional; conditions: 168 h, time 1 weeks; procedure, shortened: as §3
[21] = test system: V79; assay: Cytotoxicity against Chinese Hamster V79 cells assessed as reduction in cell viability measured after 72 hrs by MTT assay; assay type: cell-based; conditions: Cricetulus griseus, V79, 72 h
Procedure, shortened: (§5)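 MTT viability assay on cells grown in DMEM with 10% heat-inactivated FBS, penicillin/streptomycin and 20 mM HEPES at 37 °C/5% CO2. Cells were seeded at 1×10^4 per well and allowed to adhere for 24 h, then the medium was refreshed. Compounds were added at 20–140 μM for 72 h at 37 °C, followed by MTT (0.5 mg/mL in serum-free medium) for 4 h. Untreated cells served as control. IC50 is the concentration giving 50% growth inhibition versus control.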

[22] = test system: HaCaT; assay: Cytotoxicity against human HaCaT cells assessed as reduction in cell viability measured after 72 hrs by MTT assay; assay type: cell-based; procedure, shortened: as §5
[23] = test system: V79; assay: Cytotoxicity against Chinese Hamster V79 cells assessed as reduction in cell viability at 100 uM measured after 72 hrs by MTT assay; assay type: cell-based, Cricetulus griseus; conditions: v79, 72 h; procedure, shortened: as §5
[24] = test system: HaCaT; assay: Cytotoxicity against human HaCaT cells assessed as reduction in cell viability at 100 uM measured after 72 hrs by MTT assay; assay type: cell-based; procedure, shortened: as §5
[25] = test system: Mycobacterium scrofulaceum; assay: Potency index, ratio of isoniazid MIC to test compound MIC for antibacterial activity against Mycobacterium scrofulaceum assessed as inhibition of microbial growth incubated for 1 week by MABA method; assay type: functional; conditions: time 1 weeks

Compound	MIC [1] [µg/mL]	MIC [2] [µg/mL]	MIC [3] [µg/mL]	MIC [4] [µg/mL]	MIC [5] [µg/mL]	MIC [6] [µg/mL]	MIC [7] [µg/mL]	MIC [8] [µg/mL]	MIC [9] [µg/mL]	MIC [10] [µg/mL]	MIC [11] [µg/mL]	MIC [12] [µg/mL]	MIC [13] [µg/mL]	MIC [14] [µg/mL]	MIC [15] [µg/mL]	MIC [16] [µg/mL]	MIC [17] [µg/mL]	MIC [18] [µg/mL]	MIC [19] [µg/mL]	MIC [20] [µg/mL]	other results
COc1ccc(NC(=S)Nc2cccc(F)c2)cc1	> 256	> 256	> 256	> 256	> 256	> 256	> 256	> 256	> 256	> 256	50	100	–	–	–	–	–	–	–	–	–
NNC(=O)c1ccncc1 [ISONIAZID]	–	–	–	–	–	–	–	–	–	–	6.25	6.25	64	0.125	0.125	32	32	64	128	64	–
COc1ccc(NC(=S)Nc2ccccc2Cl)cc1	> 256	> 256	> 256	> 256	> 256	> 256	> 256	> 256	> 256	> 256	25	25	–	–	–	–	–	–	–	–	–
COc1ccc(NC(=S)Nc2ccc(Br)cc2)cc1	> 256	> 256	> 256	> 256	> 256	> 256	> 256	> 256	> 256	> 256	25	25	–	–	–	–	–	–	–	–	–
COc1ccc(NC(S)=Nc2ccc(F)cc2)cc1	> 256	> 256	> 256	> 256	> 256	> 256	> 256	> 256	> 256	> 256	50	100	–	–	–	–	–	–	–	–	–
COc1ccc(NC(=S)Nc2cccc(Cl)c2)cc1	> 256	> 256	> 256	> 256	> 256	> 256	> 256	> 256	> 256	> 256	100	100	–	–	–	–	–	–	–	–	–
COc1ccc(Nc2nnnn2-c2ccc(F)cc2)cc1	256 (≈ 897 µM)	128 (≈ 449 µM)	64 (≈ 224 µM)	128 (≈ 449 µM)	64 (≈ 224 µM)	64 (≈ 224 µM)	256 (≈ 897 µM)	256 (≈ 897 µM)	> 256	256 (≈ 897 µM)	–	–	512	8	8	> 512	512	64	> 512	256	IC50 [21]: 145 µM; IC50 [22]: 101 µM; Activity [23]: Non-Toxic; Activity [24]: Non-Toxic
COc1ccc(NC(=S)Nc2cccc(Br)c2)cc1	> 256	> 256	> 256	> 256	> 256	> 256	> 256	> 256	> 256	> 256	50	50	–	–	–	–	–	–	–	–	–
COc1ccc(-n2nnnc2Nc2cccc(F)c2)cc1	> 256	128 (≈ 449 µM)	32 (≈ 112 µM)	256 (≈ 897 µM)	64 (≈ 224 µM)	128 (≈ 449 µM)	> 256	> 256	> 256	> 256	–	–	64	8	8	128	512	16	256	512	IC50 [21]: 248 µM; IC50 [22]: 127 µM; Activity [23]: Non-Toxic; Activity [24]: Non-Toxic; Ratio [25]: 4
